ChEMBL document CHEMBL1287652, “QSAR modeling, synthesis and bioassay of diverse leukemia RPMI-8226 cell line active agents” (2010)

How the values were obtained:
Assay type in all cases: functional
[1] = tested on: DU-145; test: Antitumor activity against human DU145 cells at 10 uM after 48 hrs by sulforhodamine B assay relative to control; conditions: DU-145, 48 h, values are per cent of control
Outline: (§1)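 Single-dose screen in a 55-line panel. Cells in RPMI-1640 with 5% FBS and 2 mM glutamine were preincubated for 24 h, then exposed to compound (DMSO stock diluted in medium) for 48 h at 37 °C with 5% CO2. Cells were fixed with cold TCA, stained with 0.4% SRB in 1% acetic acid, and dye was solubilized in 10 mM Tris base and read at 515 nm. Growth is given as percent of untreated control.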

[2] = tested on: NCI-H226; test: Antitumor activity against human NCI-H226 cells at 10 uM after 48 hrs by sulforhodamine B assay relative to control; conditions: NCI-H226, 48 h, values are per cent of control
Outline: (§2)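 NCI panel lines were grown in RPMI-1640 with 5% FBS and 2 mM L-glutamine and seeded at 5000–40,000 cells/well according to doubling time. After 24 h at 37 °C, 5% CO2, one dose from a DMSO stock was added for 48 h. Cells were TCA-fixed (10% final adherent, 16% suspension), SRB-stained and read at 515 nm. Percent growth is relative to untreated control.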

[3] = tested on: HOP-62; test: Antitumor activity against human HOP62 cells at 10 uM after 48 hrs by sulforhodamine B assay relative to control; conditions: HOP-62, 48 h, values are per cent of control; outline: as §1
[4] = tested on: UO-31; test: Antitumor activity against human UO31 cells at 10 uM after 48 hrs by sulforhodamine B assay relative to control; conditions: UO-31, 48 h, values are per cent of control
Outline: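 NCI panel line grown in RPMI-1640 with 5% FBS and 2 mM L-glutamine, plated at 5000–40,000 cells/well, 24 h preincubation. Single final 10 µM from DMSO stock, 48 h at 37 °C, 5% CO2. TCA fixation (10% adherent, 16% suspension), SRB stain, absorbance 515 nm. Percent growth relative to untreated control.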

[5] = tested on: HCT-15; test: Antitumor activity against human HCT15 cells at 10 uM after 48 hrs by sulforhodamine B assay relative to control; conditions: HCT-15, 48 h, values are per cent of control; outline: as §1
[6] = tested on: 786-0; test: Antitumor activity against human 786-0 cells at 10 uM after 48 hrs by sulforhodamine B assay relative to control; conditions: 786-0, 48 h, values are per cent of control; outline: as §1
[7] = tested on: SF-268; test: Antitumor activity against human SF268 cells at 10 uM after 48 hrs by sulforhodamine B assay relative to control; conditions: SF-268, 48 h, values are per cent of control; outline: as §2
[8] = tested on: SNB-75; test: Antitumor activity against human SNB75 cells at 10 uM after 48 hrs by sulforhodamine B assay relative to control; conditions: SNB-75, 48 h, values are per cent of control; outline: as §2
[9] = tested on: SN12C; test: Antitumor activity against human SN12C cells at 10 uM after 48 hrs by sulforhodamine B assay relative to control; conditions: values are per cent of control; outline: as §2
[10] = tested on: CCRF-CEM; test: Antitumor activity against human CCRF-CEM cells at 10 uM after 48 hrs by sulforhodamine B assay relative to control; conditions: values are per cent of control; outline: as §1
[11] = tested on: COLO 205; test: Antitumor activity against human COLO205 cells at 10 uM after 48 hrs by sulforhodamine B assay relative to control; conditions: COLO 205, 48 h, values are per cent of control; outline: as §1
[12] = tested on: HCT-116; test: Antitumor activity against human HCT116 cells at 10 uM after 48 hrs by sulforhodamine B assay relative to control; conditions: HCT-116, 48 h, values are per cent of control; outline: as §1
[13] = tested on: SK-MEL-5; test: Antitumor activity against human SK-MEL-5 cells at 10 uM after 48 hrs by sulforhodamine B assay relative to control; conditions: SK-MEL-5, 48 h, values are per cent of control; outline: as §2
[14] = tested on: IGROV-1; test: Antitumor activity against human IGROV1 cells at 10 uM after 48 hrs by sulforhodamine B assay relative to control; conditions: IGROV-1, 48 h, values are per cent of control; outline: as §1
[15] = tested on: MOLT-4; test: Antitumor activity against human MOLT4 cells at 10 uM after 48 hrs by sulforhodamine B assay relative to control; conditions: MOLT-4, 48 h, values are per cent of control; outline: as §2
[16] = tested on: PC-3; test: Antitumor activity against human PC3 cells at 10 uM after 48 hrs by sulforhodamine B assay relative to control; conditions: PC-3, 48 h, values are per cent of control; outline: as §2
[17] = tested on: MDA-MB-468; test: Antitumor activity against human MDA-MB-468 cells at 10 uM after 48 hrs by sulforhodamine B assay relative to control; conditions: MDA-MB-468, 48 h, values are per cent of control; outline: as §2
[18] = Antitumor activity against human Hs 578T cells at 10 uM after 48 hrs by sulforhodamine B assay relative to control; conditions: values are per cent of control; outline: as §1
[19] = tested on: SNB-19; test: Antitumor activity against human SNB19 cells at 10 uM after 48 hrs by sulforhodamine B assay relative to control; conditions: SNB-19, 48 h, values are per cent of control; outline: as §2
[20] = tested on: HL-60(TB); test: Antitumor activity against human HL-60(TB) cells at 10 uM after 48 hrs by sulforhodamine B assay relative to control; conditions: HL-60, 48 h
Outline: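 Single-dose NCI screen. Cells were in RPMI-1640 with 5% FBS and 2 mM L-glutamine, plated by doubling time and held 24 h at 37 °C in 5% CO2 before dosing. Exposure was 48 h. Suspension cells were fixed in situ with TCA (final 16%), SRB-stained, and read at 515 nm. Percentage growth was expressed relative to untreated control cells.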

[21] = tested on: HOP-92; test: Antitumor activity against human HOP92 cells at 10 uM after 48 hrs by sulforhodamine B assay relative to control; conditions: HOP-92, 48 h, values are per cent of control; outline: as §1
[22] = tested on: EKVX; test: Antitumor activity against human EKVX cells at 10 uM after 48 hrs by sulforhodamine B assay relative to control; conditions: values are per cent of control; outline: as §1
[23] = tested on: OVCAR-4; test: Antitumor activity against human OVCAR4 cells at 10 uM after 48 hrs by sulforhodamine B assay relative to control; conditions: OVCAR-4, 48 h, values are per cent of control; outline: as §2
[24] = tested on: MDA-MB-231; test: Antitumor activity against human MDA-MB-231 cells after 48 hrs by sulforhodamine B assay; conditions: MDA-MB-231, 48 h
Outline: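 Cells were grown in RPMI-1640 with 5% FBS and 2 mM L-glutamine, plated at 5000–40,000 cells/well, and preincubated for 24 h. A time-zero plate was TCA-fixed. Compounds were added from DMSO stock at five concentrations for 48 h at 37 °C. Cells were fixed with TCA (adherent 10%, suspension 16%) and stained with SRB, and A515 was read. GI50 and TGI were calculated from Tz, control and test absorbances.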

[25] = tested on: NCI-H322M; test: Antitumor activity against human NCI-H322M cells after 48 hrs by sulforhodamine B assay
Outline: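 Cells were cultured in RPMI-1640 (5% FBS, 2 mM L-glutamine), pre-incubated for 24 h with time-zero plates TCA-fixed, then exposed for 48 h to five serial dilutions. The SRB read-out at 515 nm used time-zero, control and test absorbances. GI50 solves [(Ti−Tz)/(C−Tz)]×100 = 50 (net protein increase). TGI is the concentration giving 100% growth inhibition.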

Row | SMILES | growth, % of control at 10 µM [1] [%] | growth, % of control at 10 µM [2] [%] | growth, % of control at 10 µM [3] [%] | growth, % of control at 10 µM [4] [%] | growth, % of control at 10 µM [5] [%] | growth, % of control at 10 µM [6] [%] | growth, % of control at 10 µM [7] [%] | growth, % of control at 10 µM [8] [%] | growth, % of control at 10 µM [9] [%] | growth, % of control at 10 µM [11] [%] | growth, % of control at 10 µM [12] [%] | growth, % of control at 10 µM [13] [%] | growth, % of control at 10 µM [14] [%] | growth, % of control at 10 µM [15] [%] | growth, % of control at 10 µM [16] [%] | growth, % of control at 10 µM [17] [%] | growth, % of control at 10 µM [18] [%] | growth, % of control at 10 µM [19] [%] | inhibition at 10 µM [20] [%] | growth, % of control at 10 µM [22] [%] | further results
1 | O=C(Nc1ccc(Cl)cc1)Nc1ccc(OCCCOc2ccc(NC(=O)Nc3ccc(Cl)cc3)cc2)cc1 | 121 | 123 | 96.2 | 68.8 | 117 | 93.7 | 125 | 92.2 | 105 | 166 | 94.8 | > 100 | 85.1 | 118 | 93 | 114 | 85.4 | 108 | 105 | 95 | growth, % of control at 10 µM [10]: 157%; growth, % of control at 10 µM [21]: 181%; growth, % of control at 10 µM [23]: 110%
2 | COc1ccc(NC(=O)Nc2ccc(OCCCOc3ccc(NC(=O)Nc4ccc(OC)cc4)cc3)cc2)cc1 | 107 | 121 | 95.7 | 71.4 | 118 | 86.9 | 103 | 101 | 87.3 | 124 | 83.3 | 99.5 | 90.2 | 95.5 | 108 | 91.1 | 88.2 | 94.5 | 90.4 | 86.7 | growth, % of control at 10 µM [21]: 81.5%; growth, % of control at 10 µM [23]: 109%
3 | COc1ccc(NC(=O)Nc2ccccc2OCCCOc2ccccc2NC(=O)Nc2ccc(OC)cc2)cc1 | 39.4 | 87.1 | 38.5 | -20.7 | 65.5 | -31.5 | 50.7 | -34.8 | -21.3 | 18.6 | -36.8 | 48.7 | 4.9 | -5.8 | -36.5 | 22.6 | 46.4 | 47.6 | 18.8 | 2.2 | GI50 [24]: 8.8 µM; TGI [24]: > 100 µM; growth, % of control at 10 µM [10]: -7.12%; growth, % of control at 10 µM [23]: -67.2%; GI50 [25]: > 100 µM; TGI [25]: > 100 µM
